Data taken from publication PMC7114206 (Antiviral Research, 2008).
Converted amounts (≈) assume the structure as drawn. “And” between values parts separate entries of the source, which are not always exact repeats. Equal entries are not always repeated. Where two headings read alike, the source gives them in different places.

Columns and labels:
[1] = Cytotoxicity SRB assay in Vero cells; type: cell-based, african green monkey; details: african green monkey, CC50, concentration required to reduce cell growth by 50%, 48 h
How it was run: (§1)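 Vero cells seeded at 2 × 10^4/well and grown 1 day, then given medium with serially diluted test compound for 48 h. After PBS wash, cells fixed with cold 70% acetone (30 min, −20 °C), dried and stained 30 min with 0.4% SRB in 1% acetic acid. Dye solubilised in 10 mM Tris and read at A540 (ref 620 nm). CC50 read graphically from % of control curves.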

[2] = system: porcine epidemic diarrhea virus; assay: Antiviral activity against PEDV, CPE reduction by SRB method in Vero cells; type: cell-based, porcine epidemic diarrhea virus (PEDV CV 777)
[3] = system: Vero cells; assay: Cytotoxicity SRB assay in Vero cells; type: cell-based, african green monkey
How it was run: as §1

[4] = system: PEDV; assay: Time-of-addition effect on PEDV replication in Vero cells; type: cell-based, porcine epidemic diarrhea virus
How it was run: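 Vero cells seeded at 2 × 10^4/well and grown 1 day, then PBS-washed. […] After 2 days, SRB CPE-reduction read-out expressed as inhibition rate; mean ± S.D. of three independent experiments.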

[5] = system: TGEV; assay: Antiviral activity against TGEV in ST cells; type: cell-based, transmissible gastroenteritis virus
[6] = system: membrane (M) gene of PEDV; assay: RT-PCR analysis of PEDV replication; type: cell-based, porcine epidemic diarrhea virus; details: 10 μg/mL; RNA extracted 24 and 48 h after infection
[7] = system: PRCV; assay: Antiviral activity against PRCV in ST cells; type: cell-based, porcine respiratory coronavirus
How it was run: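 PRCV (ATCC VR-2384) grown on ST pig testis cells kept in MEM with 10% FBS and 0.01% antibiotic-antimycotic. Read-out is SRB-based reduction of virus-induced CPE. IC50 is the concentration giving 50% inhibition of CPE, in μg/mL. TI = CC50/IC50. Values are means of three independent experiments run in triplicate ± S.D.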

[8] = system: ST cells; assay: Cytotoxicity SRB assay in ST cells; type: cell-based, pig; details: for Cytotoxicity: highest concentrations tested
How it was run: (§2)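 ST pig testis cells kept in MEM with 10% FBS and 0.01% antibiotic-antimycotic. SRB staining gives cell growth. CC50 is the concentration reducing cell growth by 50%, in μg/mL. Values are means of three independent experiments run in triplicate ± S.D.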

[9] = Cytotoxicity SRB assay in ST cells; type: cell-based, pig; details: pig
How it was run: as §2

[10] = interferon-α in units, listed as interferon-α

O=c1cc(-c2ccc(O)cc2)oc2cc(O)cc(O)c12 [Apigenin]
CC50 at 48 h [1]: > 50 µg/mL
IC50, concentration required to inhibit virus-induced CPE by 50% ([2]; SRB, 2 days): 0.1 ± 0.1 µg/mL (≈ 0.37 µM)
IC50, concentration required to inhibit virus-induced CPE by 50% ([2]; SRB, 2 days, listed as apigenin): less than 12 μg/mL

O.Oc1cc(O)c2c(c1)O[C@H](c1ccc(O)c(O)c1)[C@@H](O)C2 [Catechin]
CC50, concentration required to reduce cell growth by 50% ([3]; 48 h): >100 µg/mL
TI, therapeutic index = CC50/IC50 [2]: >9.0
IC50, concentration required to inhibit virus-induced CPE by 50% ([2]; SRB, 2 days): 11.1 ± 7.1 µg/mL
IC50, concentration required to inhibit virus-induced CPE by 50% ([2]; SRB, 2 days, listed as catechin): less than 12 μg/mL

O=c1ccc2ccccc2o1 [Coumarin]
TI, therapeutic index = CC50/IC50 [2]: 4.8

O=c1cc(-c2ccc(O)c(O)c2)oc2cc(O)cc(O)c12 [Luteolin]
CC50 at 48 h [1]: 6.7 µg/mL (≈ 23.4 µM)
IC50, concentration required to inhibit virus-induced CPE by 50% ([2]; SRB, 2 days): 0.2 ± 0.2 µg/mL (≈ 0.699 µM)
IC50, concentration required to inhibit virus-induced CPE by 50% ([2]; SRB, 2 days, listed as luteolin): less than 12 μg/mL

C[C@@H]1O[C@@H](Oc2cc(O)c3c(=O)c(O)c(-c4ccc(O)c(O)c4)oc3c2)[C@H](O)[C@H](O)[C@H]1O [Q7R, quercetin 7-rhamnoside]
Inhibition rate (time of addition) ([4]; 10 μg/mL added at 0, 1, 2 and 4 h after virus inoculation, SRB after 2 days): higher than 85%
IC50 ([5]; TGEV in ST cells): 63.31 ± 1.07 µg/mL (≈ 141 µM)
TI, therapeutic index = CC50/IC50 ([5]; TGEV in ST cells): >1.58
CC50, concentration required to reduce cell growth by 50% ([3]; 48 h): >100 µg/mL
Intensity of the RT-PCR product band of PEDV [6]: decreased the intensity of the product band of PEDV at 24 and 48 h after infection
IC50 ([7]; PRCV in ST cells): 59.76 ± 5.70 µg/mL (≈ 133 µM)
TI, therapeutic index = CC50/IC50 ([7]; PRCV in ST cells): >1.67
CC50 [8]: >100 µg/mL
Cytotoxicity [8]: did not exhibit any cytotoxicity at the highest concentrations tested
TI, therapeutic index = CC50/IC50 [2]: 7142 and > 7142.86
IC50, concentration required to inhibit virus-induced CPE by 50% ([2]; SRB, 2 days): 0.014 ± 0.005 µg/mL (≈ 0.0312 µM)
TI, therapeutic index = CC50/IC50 ([2]; listed as Quercetin 7-rhanmoside): >7142.86

O=c1c(O)c(-c2ccc(O)c(O)c2)oc2cc(O)cc(O)c12 [Quercetin]
CC50 at 48 h [1]: 365 µg/mL (≈ 1210 µM)
TI, therapeutic index = CC50/IC50 [2]: 214.8

NC(=O)c1ncn([C@@H]2O[C@H](CO)[C@@H](O)[C@H]2O)n1 [Ribavirin]
inhibition at 10 µg/mL ([4]; Porcine epidemic diarrhea virus, Vero, read-out: Inhibition rate (time of addition)): < 50%
IC50 ([5]; Alphacoronavirus 1): 55.1 ± 0.8 µg/mL (≈ 226 µM)
CC50 at 48 h [1]: 423 µg/mL (≈ 1730 µM)
Intensity of the RT-PCR product band of PEDV [6]: did not decrease the intensity of the product band of PEDV at 48 h after infection
IC50 ([7]; Alphacoronavirus 1): 61.6 ± 1.91 µg/mL (≈ 252 µM)
TI, therapeutic index = CC50/IC50 ([7]; PRCV in ST cells): >1.62
Cytotoxicity [8]: did not exhibit any cytotoxicity at the highest concentrations tested
CC50 at 48 h [9]: > 100 µg/mL
TI, therapeutic index = CC50/IC50 [2]: 103.2

Interferon-α
CC50, concentration required to reduce cell growth by 50% ([3]; interferon-α in units): >100 unit
CC50, concentration required to reduce cell growth by 50% [3, 10]: > 100 unit
TI, therapeutic index = CC50/IC50 [2]: >192.3
IC50, concentration required to inhibit virus-induced CPE by 50% ([2]; interferon-α in units): 0.52 ± 0.5 unit
IC50, concentration required to inhibit virus-induced CPE by 50% [2, 10]: 0.52 unit
TI, therapeutic index = CC50/IC50 ([2]; listed as interferon-α): > 192.3

Tannic acid
TI, therapeutic index = CC50/IC50 [2]: 9.2
